The values that follow come from ChEMBL document CHEMBL1641459, “Virtual screening and synthesis of quinazolines as novel JAK2 inhibitors” (Bioorg Med Chem, 2011).

The source made the active and inactive calls. No cut-off for these calls is given here.

Assay [1] concerns HeLa. The assay can be described thus: Cytotoxicity against human HeLa cells after 48 hrs by MTT assay. In kind it is functional, cell-based. For orientation: Tetrazolium dyes change colour on reduction, which living cells bring about.
Assay [2] deals with HT-29. The assay can be described thus: Cytotoxicity against human HT-29 cells after 48 hrs by MTT assay. The note with it: HT-29, 48 h. It counts as functional, cell-based.
Assay [3] concerns the target Tyrosine-protein kinase JAK2 (Homo sapiens) (UniProt O60674). Nature of the assay: Inhibition of recombinant JAK2 at 20 uM.
In assay [4] the test system is SK-OV-3. The assay can be described thus: Cytotoxicity against human SKOV3 cells after 48 hrs by MTT assay. It counts as functional, cell-based. The note with it: SK-OV-3, 48 h.
The subject of assay [5] is HT-29. Nature of the assay: Induction of cell cycle arrest in human HT-29 cells assessed as increase accumulation at G2/M phase at 5 to 20 uM after 24 hrs by flow cytometry. It counts as functional, cell-based. The gist of the method: (§1)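 HT-29 cells grown to 70–80% confluence, treated at 5, 10 and 20 µM for 24 h, fixed in 70% ethanol 1 h on ice, stained with propidium iodide (50 µg/mL) plus RNase A for 30 min in the dark at room temperature, DNA content by flow cytometry; means of three independent experiments, Student's t-test.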
Background: Flow cytometry measures light scatter and fluorescence of single cells or particles in a stream.

Assay [6] concerns the target Tyrosine-protein kinase JAK2 (Homo sapiens) (UniProt O60674). Nature of the assay: Inhibition of IL-6-induced JAK2 phosphorylation in human HT-29 cells by Western blotting. In kind it is cell-based. The gist of the method: (§2)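 HT-29 cells treated with IL-6 for 0.5 h, then compound (10, 20 µM or 50, 100 µM); lysed in ice-cold Hepes/Triton X-100 buffer with protease/phosphatase inhibitors, 30–40 µg protein immunoblotted for JAK2 and p-JAK2, ECL detection, GAPDH control; densitometry as % of control, three independent experiments.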

Assay [7] concerns HT-29. The assay can be described thus: Induction of cell cycle arrest in human HT-29 cells assessed as decrease in accumulation at G1 phase at 5 to 20 uM after 24 hrs by flow cytometry. It counts as functional, cell-based. The method in brief:
as §1

For assay [8], the target named is Tyrosine-protein kinase JAK2 (Homo sapiens) (UniProt O60674). Nature of the assay: Inhibition of human JAK2-mediated IL6-induced Stat3-STAT3-dependent luciferase activity in human HT-29 cells at 5 to 20 uM by Western blotting. In kind it is cell-based. The note with it: in the assay text read “by luciferase reporter gene assay” for “by Western blotting”. The method in brief:
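HT-29 cells co-transfected with pSTAT3-Luc and phRL-TK; after 24 h serum-starved overnight, treated 1 h with compound at varying concentrations and stimulated with IL-6 (20 ng/mL); dual luciferase readout normalised to Renilla; three independent experiments, Student's t-test.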
In general terms: A western blot detects proteins with antibodies after separation by electrophoresis.

Assay [9] addresses Tyrosine-protein kinase JAK2 (Mus musculus) (UniProt Q62120). Nature of the assay: Inhibition of IL-6-induced JAK2 phosphorylation in mouse embryonic stem cells at 20 uM by Western blotting. In kind it is cell-based. The gist of the method:
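Mouse embryonic stem cells pretreated with IL-6, then exposed to compound; p-JAK2 level assessed by Western blotting.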

Assay [10] has as its target Tyrosine-protein kinase JAK2 (Homo sapiens) (UniProt O60674). Nature of the assay: Inhibition of IL-6-induced JAK2 phosphorylation in human HT-29 cells at 50 to 100 uM by Western blotting. In kind it is cell-based. The method in brief: as §2
Assay [11] has as its system HT-29. Nature of the assay: Induction of cell cycle arrest in human HT-29 cells assessed as increase accumulation at G2/M phase at 10 to 30 uM after 48 hrs by flow cytometry. It counts as functional, cell-based. The method in brief: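 HT-29 cells at 70–80% confluence treated at 10, 20 and 30 µM for 48 h, ethanol-fixed (70%, 1 h on ice), propidium iodide stained with RNase A, DNA content analysed by flow cytometry; three independent experiments, Student's t-test versus untreated control.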

Assay [12] deals with HT-29. Nature of the assay: Cytotoxicity against human HT-29 cells upto 25 uM after 48 hrs by MTT assay. In kind it is functional, cell-based. The gist of the method: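 MTT assay: cells seeded at 1 × 10⁵ cells/mL in RPMI-1640 with 10% FBS, compounds added after 24 h at various concentrations and exposed 48 h; MTT (5 mg/mL stock in PBS) added for 4 h, formazan dissolved in DMSO, absorbance read at 540 nm. Cells cultured in RPMI-1640, 10% FBS, 37 °C, 5% CO₂.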

Assay [13] addresses Tyrosine-protein kinase JAK2 (Homo sapiens) (UniProt O60674). Nature of the assay: Inhibition of IL-6-induced JAK2 phosphorylation in human HT-29 cells at 10 to 20 uM by Western blotting. It counts as cell-based. The method in brief:
as §2

Sequence of Tyrosine-protein kinase JAK2 (Homo sapiens) (O60674 whole entry): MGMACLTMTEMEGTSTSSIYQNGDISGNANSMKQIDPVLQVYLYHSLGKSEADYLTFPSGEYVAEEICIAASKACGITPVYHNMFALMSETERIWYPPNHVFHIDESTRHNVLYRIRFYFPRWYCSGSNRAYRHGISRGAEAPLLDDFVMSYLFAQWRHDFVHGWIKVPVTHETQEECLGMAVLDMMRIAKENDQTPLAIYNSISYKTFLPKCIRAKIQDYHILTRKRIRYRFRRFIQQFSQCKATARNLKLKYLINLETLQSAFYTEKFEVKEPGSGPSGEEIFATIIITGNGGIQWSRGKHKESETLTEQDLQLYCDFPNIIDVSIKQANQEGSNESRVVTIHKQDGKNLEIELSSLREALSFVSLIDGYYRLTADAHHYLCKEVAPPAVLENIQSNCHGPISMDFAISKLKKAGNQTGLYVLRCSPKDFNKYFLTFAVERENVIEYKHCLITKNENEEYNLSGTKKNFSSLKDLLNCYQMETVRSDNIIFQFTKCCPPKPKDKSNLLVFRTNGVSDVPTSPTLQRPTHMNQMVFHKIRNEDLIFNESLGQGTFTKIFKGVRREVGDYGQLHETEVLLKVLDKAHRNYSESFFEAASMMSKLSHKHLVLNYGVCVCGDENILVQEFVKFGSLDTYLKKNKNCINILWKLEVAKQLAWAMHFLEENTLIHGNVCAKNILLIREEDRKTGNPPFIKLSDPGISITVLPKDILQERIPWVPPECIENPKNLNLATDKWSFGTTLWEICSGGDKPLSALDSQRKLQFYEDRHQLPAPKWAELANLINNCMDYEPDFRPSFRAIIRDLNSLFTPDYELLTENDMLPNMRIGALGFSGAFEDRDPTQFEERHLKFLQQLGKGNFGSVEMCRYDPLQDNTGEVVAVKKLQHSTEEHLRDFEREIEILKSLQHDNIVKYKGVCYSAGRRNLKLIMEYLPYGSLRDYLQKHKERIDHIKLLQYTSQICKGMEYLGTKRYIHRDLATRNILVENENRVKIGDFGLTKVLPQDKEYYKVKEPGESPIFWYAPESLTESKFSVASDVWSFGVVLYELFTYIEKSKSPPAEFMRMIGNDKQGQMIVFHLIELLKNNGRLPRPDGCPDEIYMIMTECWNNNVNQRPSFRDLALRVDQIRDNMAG
Sequence of Tyrosine-protein kinase JAK2 (Mus musculus) (Q62120 whole entry): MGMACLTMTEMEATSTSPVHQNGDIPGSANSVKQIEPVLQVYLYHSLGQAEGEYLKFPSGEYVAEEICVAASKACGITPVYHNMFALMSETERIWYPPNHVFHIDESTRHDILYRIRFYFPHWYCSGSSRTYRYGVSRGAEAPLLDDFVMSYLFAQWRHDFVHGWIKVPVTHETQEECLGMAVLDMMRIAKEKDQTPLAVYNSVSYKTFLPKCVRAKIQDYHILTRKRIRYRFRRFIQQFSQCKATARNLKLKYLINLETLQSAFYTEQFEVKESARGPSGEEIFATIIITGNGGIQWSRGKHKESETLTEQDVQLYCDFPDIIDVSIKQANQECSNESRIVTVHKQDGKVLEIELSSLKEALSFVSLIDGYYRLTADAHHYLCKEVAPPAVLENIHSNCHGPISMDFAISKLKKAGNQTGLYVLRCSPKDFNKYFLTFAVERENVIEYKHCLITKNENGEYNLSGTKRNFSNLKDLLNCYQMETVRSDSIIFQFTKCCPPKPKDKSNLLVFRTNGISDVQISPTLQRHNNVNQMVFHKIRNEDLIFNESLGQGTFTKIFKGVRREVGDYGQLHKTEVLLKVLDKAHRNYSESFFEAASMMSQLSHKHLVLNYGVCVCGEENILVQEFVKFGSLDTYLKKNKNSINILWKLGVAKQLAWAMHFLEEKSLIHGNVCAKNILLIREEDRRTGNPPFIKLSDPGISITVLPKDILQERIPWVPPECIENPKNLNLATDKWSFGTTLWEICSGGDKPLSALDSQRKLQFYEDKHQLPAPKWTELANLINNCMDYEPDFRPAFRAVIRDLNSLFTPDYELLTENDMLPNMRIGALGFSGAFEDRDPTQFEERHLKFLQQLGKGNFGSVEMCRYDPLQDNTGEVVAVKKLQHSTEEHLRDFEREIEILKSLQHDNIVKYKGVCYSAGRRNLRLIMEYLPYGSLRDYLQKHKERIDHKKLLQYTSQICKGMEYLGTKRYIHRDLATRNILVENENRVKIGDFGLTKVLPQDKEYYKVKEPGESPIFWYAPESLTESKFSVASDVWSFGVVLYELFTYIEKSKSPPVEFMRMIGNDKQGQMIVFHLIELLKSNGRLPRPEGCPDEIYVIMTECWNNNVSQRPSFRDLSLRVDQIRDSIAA

As usually defined, the IC50 is the concentration needed to halve the response being measured. A higher IC50 goes with weaker potency. As usually defined, the inhibition is how much of the control response was suppressed. As to `COc1cccc(Nc2ncnc3cc(OC)c(OC)cc23)c1`, the IC50 in [1], in assay [2] and in assay [4] was over 100 µM in each case. For the same compound, in assay [3], the inhibition came to 29.4%.

Take `COc1cc2ncnc(Nc3cccc4ccccc34)c2cc1OC`: the result in assay [5] and in assay [7] was Active. For the same compound, the concentration for half-maximal inhibition (IC50) in assay [1] amounted to 8.02 µM; in [2], 7.65 µM; in assay [4], 16.7 µM. Besides, the figures for the inhibition entry in assay [6] and in [3] were “Dose-dependent effect” and 43%, respectively. Further, the inhibition entry in assay [8] is “Active”.

In the case of `COc1cc2ncnc(Nc3ccccc3C)c2cc1OC`, the half-inhibitory concentration (IC50) in [1], in assay [2] and in assay [4] was over 100 µM in each case. In assay [3], the inhibition came to 10.6%.

As to `COc1cc2ncnc(Nc3ccc(C)cc3)c2cc1OC`, the half-inhibitory concentration (IC50) in assay [1] came to 99.5 µM; in assay [2], 57.9 µM; in assay [4], 91.9 µM. The inhibition in [3] was found to be 18.4%.

Take `COc1cc2ncnc(Nc3cccc(O)c3)c2cc1OC`: the IC50 in [1] worked out at 43.9 µM; in assay [2], 59.7 µM; in assay [4] it was 37.5 µM. Besides, in assay [3], the inhibition amounted to 23.8%.

Regarding `COc1ccc(CCNc2ncnc3cc(OC)c(OC)cc23)cc1OC`, the IC50 in assay [1], in assay [2] and in assay [4] was over 100 µM in each case. Further, the inhibition in [3] amounted to 25.3%.

Consider `COc1cc2ncnc(Nc3ccc(Br)cc3)c2cc1OC`, for which the 50% inhibitory concentration (IC50) in assay [2] and in assay [4] was over 100 µM in each case. Further, the inhibition in [3] is 29.3%.

For `COc1cc2ncnc(NN3CCOCC3)c2cc1OC`, the inhibition entry in assay [9] was “Active”. Further, the IC50 in assay [1], in [2] and in [4] was over 100 µM throughout. Further, the inhibition in assay [3] was determined as 44.4%.

In the case of `COc1ccc(Nc2ncnc3cc(OC)c(OC)cc23)cc1`, in [4], the concentration for half-maximal inhibition (IC50) was over 100 µM.

Consider `COc1cc2ncnc(Nc3ccc(O)cc3)c2cc1OC`, for which the concentration for half-maximal inhibition (IC50) in assay [1] was determined as 51.5 µM; in [2] it was 93 µM; in [4], 74.6 µM. Besides, in [3], the inhibition was determined as 33.1%.

In the case of `COc1cc2ncnc(NCCN3CCOCC3)c2cc1OC`, the half-maximal inhibitory concentration (IC50) in assay [1], in assay [2] and in assay [4] was over 100 µM throughout. Moreover, in assay [3], the inhibition was 29.5%.

For `N#C/C(=C\c1ccc(O)c(O)c1)C(=O)NCc1ccccc1`, the inhibition entry in assay [10] was “Active”. Also, in [11], the result was Active. In addition, in [12], the outcome was inactive. Further, the values for the IC50 in assay [1] and in [2] were over 100 µM and 78.5 µM, respectively. For the same compound, the inhibition in assay [3] worked out at 55.1%. For the same compound, the inhibition result in assay [13] was “inactive”.

As to `COCCNc1ncnc2cc(OC)c(OC)cc12`, the IC50 in assay [1], in assay [2] and in assay [4] was over 100 µM throughout. In addition, the inhibition in assay [3] worked out at 38%.

`COc1cc2ncnc(Nc3nc4c(Cl)cccc4s3)c2cc1OC`: the concentration for half-maximal inhibition (IC50) in assay [1], in [2] and in [4] was over 100 µM in each case. Besides, the inhibition in assay [3] stood at 14.4%.
